Experimental data gathered from unrelated publications.
Compare with care: the assays were run in different laboratories.
Cacna1b: Voltage-dependent N-type calcium channel subunit alpha-1B (Cacna1b, Rattus norvegicus, UniProt Q02294)
SIRT6: NAD-dependent protein deacylase sirtuin-6 (SIRT6, Homo sapiens, UniProt Q8N6T7)

target	observed	mode	method	cell line	tested at	inhibition	SMILES
Cacna1b	ligand displacement		radioligand		10 µM	2%	CCN(Cc1ccccc1C(F)(F)F)C(=O)C1CCN(S(=O)(=O)c2ccc3[nH]ncc3c2)CC1
Poly [ADP-ribose] polymerase 2 (PARP2, Homo sapiens, UniProt Q9UGN5)	enzyme activity	inhibitor			10 µM	40%	Ic1cccc2cnccc12
SIRT6	enzyme activity	inhibitor	fluorescence		100 µM	79.7%	NC(=O)c1ccc(C(=O)NOCc2ccccc2Br)cc1
C-C chemokine receptor type 5 (CCR5, Homo sapiens, UniProt P51681)	calcium signal	antagonist		U87/CD4/CCR5	20 µM	76%	C/C(=C\C(=O)OCCCCCCCCC(=O)O)C[C@@H]1OC[C@H](C[C@@H]2O[C@H]2[C@@H](C)[C@H](C)O)[C@@H](O)[C@H]1O
SIRT6	enzyme activity	inhibitor	fluorescence		100 µM	89.1%	NC(=O)c1ccc(C(=O)NOCc2ccc(Oc3ccccc3)cc2)cc1
ALK tyrosine kinase receptor (ALK, Homo sapiens, UniProt Q9UM73, G1202R)	enzyme activity	inhibitor			0.1 µM	-1.5%	CC/C(=N\NC(=O)NCc1cccc(O)c1)c1ccc(O)c(C)c1O
SIRT6	enzyme activity	inhibitor	fluorescence		100 µM	78.2%	COc1ccc(CONC(=O)c2ccc(C(N)=O)cc2)cc1
Cacna1b	cell-free assay				10 µM	5%	O=C(c1ccc(F)cc1)N(Cc1ccccc1)C1CCCCC1
Voltage-dependent L-type calcium channel subunit alpha-1C (Cacna1c, Rattus norvegicus, UniProt P22002)	ligand displacement		radioligand		10 µM	24%	O=C(Nc1ccc(S(=O)(=O)N2CCC(Cl)CC2)cc1)c1ccc([N+](=O)[O-])o1
